According to ChEMBL document CHEMBL3739301, “Design, synthesis and biological evaluation of tricyclic diterpene derivatives as novel neuroprotective agents against ischemic brain injury” (Eur J Med Chem, 2015):
Activity calls are given as the source filed them. No cut-off for these calls is given here.

Columns and labels:
[1] = Cytotoxicity against Sprague-Dawley rat CGN cells at <10 uM after 72 hrs by MTT assay; format: cell-based
Procedure, shortened: (§1)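 Primary cerebellar granule neurons from 8-day SD rat pups; cytosine arabinoside […] added at 24 h, used at DIV 6–8. Cells exposed to a concentration series for 72 h, 0.1% DMSO final. Viability by MTT (0.5 mg/ml, 4 h, 37 °C); formazan dissolved in DMSO, OD 570 nm. n = 3, mean ± SD.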

neuronal [2] = experiment: Neuroprotective activity against glutamate-induced neuronal cell death in Sprague-Dawley rat CGN cells assessed as increase in SOD level at 10 uM preincubated for 24 hrs followed by glutamate challenge measured after 24 hrs; format: functional, cell-based
neuronal [3] = experiment: Neuroprotective activity against glutamate-induced neuronal cell death in Sprague-Dawley rat CGN cells assessed as increase in cell viability preincubated for 24 hrs followed by glutamate challenge measured after 24 hrs by MTT assay; format: functional, cell-based
Rattus norvegicus [4] = experiment: Toxicity in Sprague-Dawley rat transient middle cerebral artery occlusion model at 10 mg/kg, iv; format: organism-based; conditions: in vivo
[5] = Neuroprotective activity against nutrient deprivation-induced neuronal cell death in Sprague-Dawley rat CGN cells at 10 uM preincubated for 24 hrs followed by induction of nutrient deprivation measured after 24 hrs relative to control; format: functional
Procedure, shortened: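 Primary rat cerebellar granule neurons (8-day-old Sprague-Dawley pups, DIV 6-8) pretreated 24 h with compound (0.1% DMSO final), then deprived of B27 serum substitute for 24 h. MTT viability (0.5 mg/ml, 4 h) read at 570 nm against control = 100%; neuroprotection percentage derived from the basal deprived value; mean ± SD, n = 3.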

[6] = Neuroprotective activity against glutamate-induced neuronal cell death in Sprague-Dawley rat CGN cells assessed as cell viability at 10 uM preincubated for 24 hrs followed by glutamate challenge measured after 24 hrs by MTT assay (reference value: 40.4%); format: functional; conditions: read-out: Activity
Rattus norvegicus [7] = experiment: Anti-ischemic activity in Sprague-Dawley rat transient middle cerebral artery occlusion model assessed as reduction in neurological deficit at 10 mg/kg, iv administered for 2 to 6 hrs post middle cerebral artery occlusion measured at 24 hrs; format: functional, organism-based
Procedure, shortened: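 Male SD rats (260–280 g); intraluminal nylon suture (~0.26 mm, round tip) occluded MCA for 2 h, then withdrawn for reperfusion, body temperature held at 37 °C. Given iv at 2, 4 and 6 h after ischemia onset; 10 mg/kg in DMSO or 3 mg/kg in saline; DMSO or saline vehicle controls. Neurological score at 24 h after MCAO; n = 8–12, mean ± SD.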

Rattus norvegicus [8] = experiment: Anti-ischemic activity in Sprague-Dawley rat transient middle cerebral artery occlusion model assessed as reduction in infarct volume at 10 mg/kg, iv administered for 2 to 6 hrs post middle cerebral artery occlusion measured at 24 hrs by TTC staining-based morphometric analysis; format: organism-based; set-up: scale not given: the % may be the effect or the level left; conditions: in vivo
Procedure, shortened: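 Male Sprague-Dawley rats (260-280 g), middle cerebral artery occluded 2 h by intraluminal nylon monofilament, then reperfused; body temperature held at 37 C. Drug given iv at 2, 4 and 6 h after ischemia onset (test agent in DMSO, edaravone in saline; vehicle controls). Neurological scoring at 24 h; 2 mm coronal slices stained with 2% TTC 20 min at 37 C, formalin-fixed; infarct volume by morphometry; n = 8-12.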

Rattus norvegicus [9] = experiment: Antioxidant activity in Sprague-Dawley rat transient middle cerebral artery occlusion model assessed as […] in SOD level in ipsilateral cortex at 10 mg/kg, iv measured at 24 hrs post middle cerebral artery occlusion; format: functional, organism-based
Procedure, shortened: (§2)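 Rat tMCAO: 2 h suture occlusion, then reperfusion. Dosing iv at 2, 4 and 6 h after onset, 10 mg/kg (DMSO) or 3 mg/kg (saline). At 24 h the ipsilateral cortex was lysed in RIPA buffer and protein quantified by BCA. GSH concentration and SOD activity were then measured with commercial kits.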

[10] = Neuroprotective activity against oxygen-glucose deprivation-induced neuronal cell death in Sprague-Dawley rat CGN cells at 10 uM preincubated for 24 hrs followed by induction of oxygen-glucose deprivation measured after 24 hrs relative to control; format: functional
[11] = Neuroprotective activity against oxygen-glucose deprivation-induced neuronal cell death in Sprague-Dawley rat CGN cells assessed as cell viability at 1 uM preincubated for 24 hrs followed by induction of oxygen-glucose deprivation measured after 24 hrs by MTT assay (reference value: 48.7%); format: functional; conditions: read-out: Activity
neuronal [12] = experiment: Neuroprotective activity against glutamate-induced neuronal cell death in Sprague-Dawley rat CGN cells assessed as increase in GSH level at 10 uM preincubated for 24 hrs followed by glutamate challenge measured after 24 hrs; format: functional, cell-based
Procedure, shortened: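 Granule neurons pretreated 24 h with […] compound, then […] for 24 h. Lysed in buffer containing protease inhibitor cocktail; protein determined by BCA. SOD activity and GSH level measured with commercial kits. n = 3, mean ± SD.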

[13] = Neuroprotective activity against glutamate-induced neuronal cell death in Sprague-Dawley rat CGN cells at 10 uM preincubated for 24 hrs followed by glutamate challenge measured after 24 hrs relative to control; format: functional
Rattus norvegicus [14] = experiment: Antioxidant activity in Sprague-Dawley rat transient middle cerebral artery occlusion model assessed as […] in GSH level in ipsilateral cortex at 10 mg/kg, iv measured at 24 hrs post middle cerebral artery occlusion; format: functional, organism-based; procedure, shortened: as §2
[15] = Cytotoxicity against Sprague-Dawley rat CGN cells at 50 to 100 uM after 72 hrs by MTT assay; format: cell-based; procedure, shortened: as §1
[16] = Neuroprotective activity against oxygen-glucose deprivation-induced neuronal cell death in Sprague-Dawley rat CGN cells assessed as cell viability at 10 uM preincubated for 24 hrs followed by induction of oxygen-glucose deprivation measured after 24 hrs by MTT assay (reference value: 48.7%); format: functional; conditions: read-out: Activity
[17] = Permeability of the compound at 25 ug/ml after 18 hrs by PAMPA assay; format: ADME; conditions: read-out: permeability
[18] = Neuroprotective activity in Sprague-Dawley rat CGN cells assessed as upregulation of HO-1 expression after 24 hrs by Western blot analysis; format: functional, cell-based
Procedure, shortened: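 Primary granule neurons treated with a concentration series for 24 h, lysed in RIPA buffer, protein by BCA. Separated on 15% SDS-PAGE, transferred to PVDF, blocked in 5% BSA. Primary antibody overnight at 4 °C, secondary 30 min at room temperature; chemiluminescent detection. HO-1 quantified by densitometry normalized to β-actin. n = 3, mean ± SD.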

What does the source list for `CCCCNC(=O)c1cc2c(cc1OC)[C@@]1(C)CC[C@H](O)C(C)(C)[C@@H]1CC2`?
Activity [1]: Non-toxic; Activity (neuronal [2]): Active; Activity (neuronal [3]): Dose-dependent effect; Activity (Rattus norvegicus [4]): Non-toxic; Activity [5]: 25.9%; viability at 10 µM [6]: 94.1%; Activity (Rattus norvegicus [7]): Active; Activity (Rattus norvegicus [8]): 44%; Activity (Rattus norvegicus [9]): Active; Activity [10]: 75.4%; viability at 1 µM [11]: 58.9%; Activity (neuronal [12]): Active; Activity [13]: 90.1%; Activity (Rattus norvegicus [14]): Active; Activity [15]: Toxic; viability at 10 µM [16]: 87.4%; Papp at 18 h, 25 ug/ml [17]: 11.3 ×10⁻⁶ cm/s; Activity [18]: Dose-dependent effect
